According to ChEMBL document CHEMBL4680257, “Discovery of novel NF-кB inhibitor based on scaffold hopping: 1,4,5,6,7,8-hexahydropyrido[4,3-d]pyrimidine” (Eur J Med Chem, 2020):

Tests used:
L02 = assay: Cytotoxicity against human L02 cells assessed as reduction in cell viability incubated for 24 hrs by MTT assay; type: cell-based; settings: L02, 24 h
In short: (§1)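 Cells kept at 37 °C in 5% CO₂. HepG2 grown in DMEM with 10% serum; HHL-5, LO2 and SMMC-7721 in 1640 medium with 10% serum. Seeded, grown 24 h, then exposed 24 h to 10, 5, 2.5, 1.25, 0.625 and 0.3125 µg/mL. MTT (5 mg/mL) added for 4 h at 37 °C; formazan dissolved in DMSO, OD read at 570 nm. IC50 averaged from three replicates.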

SMMC-7721 = assay: Cytotoxicity against human SMMC-7721 cells assessed as reduction in cell viability incubated for 24 hrs by MTT assay; type: functional, cell-based; settings: SMMC-7721, 24 h; in short: as §1
HepG2 = assay: Cytotoxicity against human HepG2 cells assessed as reduction in cell viability incubated for 24 hrs by MTT assay; type: functional, cell-based; settings: HepG2, 24 h; in short: as §1
RAW264.7 [1] = assay: Cytotoxicity against mouse RAW264.7 cells assessed as reduction in cell viability at 5 uM incubated for 24 hrs by MTT assay; type: cell-based; settings: raw264.7, 24 h
[2] = Cytotoxicity against human HHL-5 cells assessed as reduction in cell viability incubated for 24 hrs by MTT assay; type: cell-based; settings: HHL-5, 24 h; in short: as §1
RAW264.7 [3] = assay: Antiinflammatory activity against mouse RAW264.7 cells assessed as LPS-induced TNF-alpha at 5 uM pretreated for 2 hrs followed by LPS stimulation and measured after 22 hrs by ELISA (reference value: 0 %); type: functional; settings: time 24 hrs
RAW264.7 [4] = assay: Antiinflammatory activity against mouse RAW264.7 cells assessed as LPS-induced IL-6 at 5 uM pretreated for 2 hrs followed by LPS stimulation and measured after 22 hrs by ELISA relative to control (reference value: 0 %); type: functional; settings: time 24 hrs

Row | Compound | IC50 (L02) [µM] | IC50 (SMMC-7721) [µM] | IC50 (HepG2) [µM] | Activity (RAW264.7 [1]) | IC50 [2] [µM] | inhibition at 5 µM (RAW264.7 [3]) [%] | inhibition at 5 µM (RAW264.7 [4]) [%]
1 | CC(=O)Nc1ccc(S(=O)(=O)N2C/C(=C\c3ccc(F)cc3)C(=O)/C(=C/c3ccc(F)cc3)C2)cc1 | 19.4 | 9.8 | 7.4 | Non-Toxic | 15 |  | 
2 | CC(=O)Nc1ccc(S(=O)(=O)N2CC3=C(NC(N)=NC3c3ccc(F)cc3)/C(=C/c3ccc(F)cc3)C2)cc1.Cl (centres undefined) | 20.3 | 6.2 | 7.4 | Non-Toxic | 32.2 | 40.1 | 54.2
3 | Cl.NC1=NC(c2ccccc2F)C2=C(N1)/C(=C/c1ccccc1F)CN(S(=O)(=O)c1ccc(Br)cc1)C2 (centres undefined) | 19.5 | 9.7 | 10.4 | Non-Toxic | 12.5 | 74.4 | 79.6
4 | Cc1ccc(S(=O)(=O)N2CC3=C(NC(N)=NC3c3cccc(F)c3)/C(=C/c3cccc(F)c3)C2)cc1.Cl (centres undefined) | 11.2 | 11.7 | 11.7 | Non-Toxic | 23.2 | 40.5 | 46.7
5 | Cl.NC1=NC(c2ccccc2F)C2=C(N1)/C(=C/c1ccccc1F)CN(S(=O)(=O)c1ccc(F)cc1)C2 (centres undefined) | 16.5 | 10 | 12.1 | Non-Toxic | 12 | 78.6 | 79.5
6 | CC(=O)Nc1ccc(S(=O)(=O)N2CC3=C(NC(N)=NC3c3ccccc3F)/C(=C/c3ccccc3F)C2)cc1.Cl (centres undefined) | 11.2 | 8.6 | 11.8 | Non-Toxic | 22.1 | 67.6 | 61.6
7 | Cl.NC1=NC(c2ccc(F)cc2)C2=C(N1)/C(=C/c1ccc(F)cc1)CN(S(=O)(=O)c1ccccc1)C2 (centres undefined) | 9.9 | 8 | 9.5 | Non-Toxic | 11.5 | 33.5 | 39.8
8 | O=C1/C(=C/c2ccccc2F)CN(S(=O)(=O)c2ccc(Cl)cc2)C/C1=C\c1ccccc1F | 14.1 | 4.5 | 10.9 | Non-Toxic | 9.6 |  | 
9 | Cl.NC1=NC(c2ccccc2F)C2=C(N1)/C(=C/c1ccccc1F)CN(S(=O)(=O)c1ccc([N+](=O)[O-])cc1)C2 (centres undefined) | 12.4 | 5.7 | 11.9 | Non-Toxic | 10.7 | 72.7 | 79.6
10 | O=C1/C(=C/c2cccc(F)c2)CN(S(=O)(=O)c2ccc(C(F)(F)F)cc2)C/C1=C\c1cccc(F)c1 | 18 | 4.2 | 2.4 | Non-Toxic | 13.4 |  | 
11 | CC(=O)Nc1ccc(S(=O)(=O)N2CC3=C(NC(N)=NC3c3cccc(F)c3)/C(=C/c3cccc(F)c3)C2)cc1.Cl (centres undefined) | 15 | 6.5 | 22.9 | Non-Toxic | 10.7 | 69.9 | 57.5
12 | Cc1ccc(S(=O)(=O)N2CC3=C(NC(N)=NC3c3ccc(F)cc3)/C(=C/c3ccc(F)cc3)C2)cc1.Cl (centres undefined) | 17.7 | 4.3 | 4.5 | Non-Toxic | 32.7 | 61.8 | 60.1
13 | O=C1/C(=C/c2ccc(F)cc2)CN(S(=O)(=O)c2ccc([N+](=O)[O-])cc2)C/C1=C\c1ccc(F)cc1 | 16.2 | 5 | 5.4 | Non-Toxic | 7.8 |  | 
14 | O=C1/C(=C/c2cccc(F)c2)CN(S(=O)(=O)c2ccc(F)cc2)C/C1=C\c1cccc(F)c1 | 21.9 | 13.5 | 5 | Non-Toxic | 15.4 |  | 
15 | O=C1/C(=C/c2ccccc2F)CN(S(=O)(=O)c2ccccc2)C/C1=C\c1ccccc1F | 17.6 | 5.7 | 15.9 | Non-Toxic | 27.2 |  | 
16 | O=C1/C(=C/c2ccc(F)cc2)CN(S(=O)(=O)c2ccc(Br)cc2)C/C1=C\c1ccc(F)cc1 | 16.4 | 11.5 | 8 | Non-Toxic | 17.1 |  | 
17 | N#Cc1ccc(S(=O)(=O)N2C/C(=C\c3ccccc3F)C(=O)/C(=C/c3ccccc3F)C2)cc1 | 11 | 14.6 | 16.5 | Non-Toxic | 13.6 |  | 
18 | O=C1/C(=C/c2ccccc2F)CN(S(=O)(=O)c2ccc(C(F)(F)F)cc2)C/C1=C\c1ccccc1F | 16.2 | 5.2 | 4.9 | Non-Toxic | 15.3 |  | 
19 | COc1cccc2c1C(=O)c1c(O)c3c(c(O)c1C2=O)C[C@@](O)(C(=O)CO)C[C@@H]3O[C@H]1C[C@H](N)[C@H](O)[C@H](C)O1 [DOXORUBICIN] | 13.8 |  | 1 |  | 12.2 |  | 

Row | Compound | IC50 (L02) [µM] | IC50 (SMMC-7721) [µM] | IC50 (HepG2) [µM] | Activity (RAW264.7 [1]) | IC50 [2] [µM] | inhibition at 5 µM (RAW264.7 [3]) [%] | inhibition at 5 µM (RAW264.7 [4]) [%]
20 | O=C1/C(=C/c2ccccc2F)CN(S(=O)(=O)c2ccc(Br)cc2)C/C1=C\c1ccccc1F | 16.2 | 5.2 | 13.7 | Non-Toxic | 14 |  | 
21 | N#Cc1ccc(S(=O)(=O)N2C/C(=C\c3ccc(F)cc3)C(=O)/C(=C/c3ccc(F)cc3)C2)cc1 | 14.7 | 15 | 9.8 | Non-Toxic | 14.6 |  | 
22 | O=C1/C(=C/c2ccc(F)cc2)CN(S(=O)(=O)c2ccc(F)cc2)C/C1=C\c1ccc(F)cc1 | 14.8 | 14.7 | 8.1 | Non-Toxic | 11.7 |  | 
23 | O=C1/C(=C/c2ccc(F)cc2)CN(S(=O)(=O)c2ccc(C(F)(F)F)cc2)C/C1=C\c1ccc(F)cc1 | 13.5 | 4.4 | 3.2 | Non-Toxic | 16.1 |  | 
24 | Cc1ccc(S(=O)(=O)N2C/C(=C\c3cccc(F)c3)C(=O)/C(=C/c3cccc(F)c3)C2)cc1 | 15.7 | 18.1 | 3.5 | Non-Toxic | 11.2 |  | 
25 | Cc1ccc(S(=O)(=O)N2C/C(=C\c3ccccc3F)C(=O)/C(=C/c3ccccc3F)C2)cc1 | 16.7 | 4.1 | 14.2 | Non-Toxic | 7.9 |  | 
26 | CC(=O)Nc1ccc(S(=O)(=O)N2C/C(=C\c3ccccc3F)C(=O)/C(=C/c3ccccc3F)C2)cc1 |  |  | 5.2 | Non-Toxic | 13.6 |  | 
27 | N#Cc1ccc(S(=O)(=O)N2C/C(=C\c3cccc(F)c3)C(=O)/C(=C/c3cccc(F)c3)C2)cc1 | 15.5 | 4.5 | 2.6 | Non-Toxic | 7.5 |  | 
28 | O=C1/C(=C/c2cccc(F)c2)CN(S(=O)(=O)c2ccccc2)C/C1=C\c1cccc(F)c1 | 16.2 | 12.9 | 3.4 | Non-Toxic | 17.1 |  | 
29 | O=C1/C(=C/c2cccc(F)c2)CN(S(=O)(=O)c2ccc([N+](=O)[O-])cc2)C/C1=C\c1cccc(F)c1 | 10.7 | 15.3 | 8.1 | Non-Toxic | 14.5 |  | 
30 | CC(=O)Nc1ccc(S(=O)(=O)N2C/C(=C\c3cccc(F)c3)C(=O)/C(=C/c3cccc(F)c3)C2)cc1 | 17.5 | 10.3 | 11.1 | Non-Toxic | 17 |  | 
31 | Cc1ccc(S(=O)(=O)N2C/C(=C\c3ccc(F)cc3)C(=O)/C(=C/c3ccc(F)cc3)C2)cc1 | 14 | 5 | 4.5 | Non-Toxic | 6 |  | 
32 | O=C1/C(=C/c2cccc(F)c2)CN(S(=O)(=O)c2ccc(Cl)cc2)C/C1=C\c1cccc(F)c1 | 15.7 | 7.8 | 13.1 | Non-Toxic | 10.8 |  | 
33 | O=C1/C(=C/c2ccc(F)cc2)CN(S(=O)(=O)c2ccc(Cl)cc2)C/C1=C\c1ccc(F)cc1 | 15.5 | 7 | 4.5 | Non-Toxic | 17.7 |  | 
34 | O=C1/C(=C/c2ccccc2F)CN(S(=O)(=O)c2ccc(F)cc2)C/C1=C\c1ccccc1F | 17.5 | 7.7 | 8 | Non-Toxic | 14.5 |  | 
35 | O=C1/C(=C/c2ccc(F)cc2)CN(S(=O)(=O)c2ccccc2)C/C1=C\c1ccc(F)cc1 | 18.8 | 9.1 | 18.8 | Non-Toxic | 7.7 |  | 
36 | O=C1/C(=C/c2cccc(F)c2)CN(S(=O)(=O)c2ccc(Br)cc2)C/C1=C\c1cccc(F)c1 | 15.8 | 11.7 | 7.7 | Non-Toxic | 16.5 |  | 
37 | O=C1/C(=C/c2ccccc2F)CN(S(=O)(=O)c2ccc([N+](=O)[O-])cc2)C/C1=C\c1ccccc1F | 15.5 | 6.2 | 16.5 | Non-Toxic | 6.6 |  | 
